Experimental data from ChEMBL document CHEMBL1142527, “Tricyclic [1,2,4]triazine 1,4-dioxides as hypoxia selective cytotoxins” (J Med Chem, 2008).

Tests used:
[1] = test system: HT-29; assay: Drug diffusion coefficient in human HT-29 multicellular layer under 95% oxygen by liquid scintillation counting; format: ADME, cell-based
How it was run: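 Tissue diffusion coefficient D measured in HT29 multicellular layers held under 95% O₂ to suppress bioreductive metabolism. Reported as ×10⁻⁷ cm²s⁻¹.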

[2] = test system: HT-29; assay: Cytotoxicity against human HT-29 cells assessed as AUC-time curve providing 10% surviving fraction by clonogenic assay; format: functional
[3] = test system: HT-29; assay: Cytotoxicity against human HT-29 cells after 4 hrs under strict hypoxic condition; format: functional, cell-based
[4] = test system: HT-29; assay: Metabolic stability in human HT-29 multicellular layer assessed as apparent first-order rate constant under anoxic condition; format: ADME, cell-based
How it was run: (§1)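 Stirred single-cell suspensions of anoxic HT29 cells are exposed for 3 h at a drug concentration giving roughly one log kill by 1 h. Clonogenic survival is followed, and extracellular drug is monitored by HPLC. Concentration-time data are fitted for the apparent first-order metabolic rate constant k_met, scaled to MCL cell density. CT₁₀ and M₁₀ (drug metabolized at 10% survival) are interpolated from the fitted PK/PD model.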

[5] = Solubility at 22 degC in culture medium in presence of 5% fetal calf serum; format: physicochemical; settings: culture medium with 5% fetal calf serum; read-out: solubility
How it was run: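 Solubility of the HCl salts is determined in culture medium containing 5% fetal calf serum at 22 °C.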

[6] = test system: HT-29; assay: Drug metabolism in human HT-29 cells assessed as amount of drug metabolized for one log of cell kill at their CT10 concentration for 1 hr; format: ADME, cell-based; settings: ht-29, 1 h; how it was run: as §1
[7] = test system: SiHa; assay: Hypoxic cytotoxicity ratio, ratio of aerobic IC50 to anoxic IC50 for human SiHa cells; format: functional
[8] = test system: SiHa; assay: Cytotoxicity against human SiHa cells after 4 hrs under strict hypoxic condition; format: functional, cell-based
[9] = test system: HT-29; assay: Hypoxic cytotoxicity ratio, ratio of aerobic IC50 to anoxic IC50 for human HT-29 cells; format: functional

Molecule `CCCN(CCC)CCNc1n[n+]([O-])c2cc3c(cc2[n+]1[O-])CCC3` has a D [1] of 1.92e-06 cm²/s, an Activity [2] of 31.8 µM·h and an IC50 ([3]; Homo sapiens, HT-29, 4 h) of 2500 nM. For the same molecule, the Activity [4] was 1.07 min⁻¹, the solubility [5] was 20 mM and the Activity [6] was 3941 µM. The “Ratio IC50” value [7] was 91, the IC50 ([8]; Homo sapiens, SiHa, 4 h) was 700 nM and the “Ratio IC50” value [9] was 77.
Work on `CN(C)CCNc1n[n+]([O-])c2cc3c(cc2[n+]1[O-])CCC3` yielded a D [1] of 5.9e-07 cm²/s, an Activity [2] of 16 µM·h and an IC50 ([3]; Homo sapiens, HT-29, 4 h) of 2300 nM. The Activity [4] was 0.44 min⁻¹, the solubility [5] was > 51 mM and the Activity [6] was 815 µM. For the same molecule, the “Ratio IC50” value [7] was 111, the IC50 ([8]; Homo sapiens, SiHa, 4 h) was 700 nM and the “Ratio IC50” value [9] was 152.
In the case of `CN(C)CCNc1n[n+]([O-])c2cc3c(cc2[n+]1[O-])CCO3`, the D [1] is reported as 4.3e-07 cm²/s, the Activity [2] is reported as 18.6 µM·h and the IC50 ([3]; ht-29) is reported as 2400 nM. For the same molecule, the Activity [4] was 3.15 min⁻¹, the solubility [5] was > 48 mM and the Activity ([6]; 1 h) was 6732 µM. For the same molecule, the “Ratio IC50” value [7] was 87, the IC50 ([8]; siha) was 300 nM and the “Ratio IC50” value [9] was 23.
`[O-][n+]1nc(NCCN2CCCCC2)[n+]([O-])c2cc3c(cc21)CCC3` showed a D [1] of 1.19e-06 cm²/s, an Activity [2] of 15.6 µM·h and an IC50 ([3]; Homo sapiens, HT-29, 4 h) of 5800 nM. For the same molecule, the Activity [4] was 1.25 min⁻¹, the solubility [5] was 1.9 mM and the Activity [6] was 2444 µM. For the same molecule, the “Ratio IC50” value [7] was 143, the IC50 ([8]; Homo sapiens, SiHa, 4 h) was 1300 nM and the “Ratio IC50” value [9] was 49.
Molecule `CN(C)CCNc1n[n+]([O-])c2c3c(ccc2[n+]1[O-])CCC3` has a D [1] of 8.4e-07 cm²/s, an Activity [2] of 26.3 µM·h and an IC50 ([3]; Homo sapiens, HT-29, 4 h) of 3000 nM. The Activity [4] was 0.74 min⁻¹, the solubility [5] was > 54 mM and the Activity [6] was 2219 µM. For the same molecule, the “Ratio IC50” value [7] was 99, the IC50 ([8]; Homo sapiens, SiHa, 4 h) was 1600 nM and the “Ratio IC50” value [9] was 67.
